According to ChEMBL document CHEMBL1124174, “Substituted benzamides. 1. Potential nondopaminergic antagonists of chemotherapy-induced nausea and emesis” (J Med Chem, 1988):

What was measured:
Canis familiaris [1] = experiment: In vivo antagonism of cisplatin-induced emesis in dog measured as percentage protection for twice the dose of 0.3 mg/kg in 2 dogs; assay type: functional, Canis lupus familiaris
Method in brief: (§1)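 Nonfasted mature male or female beagles were dosed sc twice, 30 min before and 120 min after cisplatin (3 mg/kg iv; 3 mg/mL in warm 0.9% saline, used immediately). Emesis was observed up to 5 h; events within 2 min counted as one episode. Results were given as mean emetic episodes and % protection versus a dynamic control (historical and concurrent saline means pooled). t test versus saline.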

[2] = target: D(2) dopamine receptor (Canis lupus familiaris) (UniProt Q9GJU1); experiment: In vivo antagonism activity against dopamine D2 receptor was measured as emesis in dog when administered subcutaneously; assay type: functional, organism-based
Sequence of D(2) dopamine receptor (Canis lupus familiaris) (Q9GJU1 whole entry): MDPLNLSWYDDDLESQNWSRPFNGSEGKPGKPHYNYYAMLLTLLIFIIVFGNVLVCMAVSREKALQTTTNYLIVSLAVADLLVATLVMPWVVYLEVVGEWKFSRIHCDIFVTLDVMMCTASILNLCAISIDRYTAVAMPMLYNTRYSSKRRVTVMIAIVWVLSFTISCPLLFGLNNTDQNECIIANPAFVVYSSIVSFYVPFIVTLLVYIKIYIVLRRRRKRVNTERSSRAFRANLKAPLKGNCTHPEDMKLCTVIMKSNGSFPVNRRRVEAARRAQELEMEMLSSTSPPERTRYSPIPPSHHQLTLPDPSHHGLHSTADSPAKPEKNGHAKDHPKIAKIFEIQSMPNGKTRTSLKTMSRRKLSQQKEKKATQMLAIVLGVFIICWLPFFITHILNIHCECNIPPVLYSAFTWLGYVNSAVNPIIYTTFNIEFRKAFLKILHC

D(2) dopamine receptor = D(2) dopamine receptor (Rattus norvegicus, UniProt P61169); experiment: In vitro antagonistic activity against Dopamine receptor D2 was evaluated for the inhibition of [3H]spiperone binding
Sequence of D(2) dopamine receptor (P61169 whole entry): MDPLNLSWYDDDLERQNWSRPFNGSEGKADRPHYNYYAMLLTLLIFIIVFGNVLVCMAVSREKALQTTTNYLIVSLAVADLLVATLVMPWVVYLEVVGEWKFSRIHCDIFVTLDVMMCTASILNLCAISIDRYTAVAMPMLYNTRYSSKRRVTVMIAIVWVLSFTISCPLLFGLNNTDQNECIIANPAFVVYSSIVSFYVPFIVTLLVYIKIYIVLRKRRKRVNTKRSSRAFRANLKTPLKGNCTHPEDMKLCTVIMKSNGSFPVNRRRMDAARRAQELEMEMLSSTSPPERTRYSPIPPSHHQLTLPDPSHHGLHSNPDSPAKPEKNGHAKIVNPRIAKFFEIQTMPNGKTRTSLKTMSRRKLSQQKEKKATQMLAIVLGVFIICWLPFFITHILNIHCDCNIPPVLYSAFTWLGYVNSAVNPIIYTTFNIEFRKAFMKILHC
Method in brief: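 Rat striatal membranes were prepared by differential centrifugation in 50 mM Tris pH 7.4 at 4 °C. Membrane protein (10 mg) was incubated 15 min at 37 °C with 0.1 nM [3H]spiperone and varying competitor concentrations. Buffer: 50 mM Tris HCl pH 7.5, 0.1% ascorbic acid, pargyline, 120 mM NaCl, 5 mM KCl, 2 mM CaCl2, 1 mM MgCl2. (+)-Butaclamol defined nonspecific binding. Bound ligand was collected by filtration and scintillation counted. IC50 by log-logit regression.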

Canis familiaris [3] = experiment: In vivo antagonism of cisplatin-induced emesis in dog measured as emetic episodes, twice the dose of 0.3 mg/kg in 2 dogs; assay type: functional, Canis lupus familiaris; method in brief: as §1
Canis familiaris [4] = experiment: In vivo antagonism of cisplatin-induced emesis in dog measured as emetic episodes, twice the dose of 1 mg/kg in 2 dogs; assay type: functional, Canis lupus familiaris; method in brief: as §1
Canis familiaris [5] = experiment: In vivo antagonism of cisplatin-induced emesis in dog measured as percentage protection for twice the dose of 1 mg/kg in 2 dogs; assay type: functional, Canis lupus familiaris; method in brief: as §1
Mustela putorius furo [6] = experiment: In vivo antagonism of cisplatin-induced emesis in ferret measured as percentage protection for twice the dose of 0.3 mg/kg and in 3 ferrets; assay type: functional
Method in brief: (§2)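 Nonfasted castrated male Fitch ferrets (1–1.5 kg) had jugular catheters implanted ≥48 h earlier under anesthesia. Compounds or saline were given iv twice, 5 min before and 90 min after cisplatin (12 mg/kg iv; 12 mg/mL in warm 0.9% saline). Emesis was observed up to 4 h; events within 1 min counted as one episode. Results were given as mean emetic episodes and % protection versus a pooled historical/concurrent control. t test versus saline.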

Mustela putorius furo [7] = experiment: In vivo antagonism of cisplatin-induced emesis in ferret measured as emetic episodes, twice the dose of 3 mg/kg and in 3 ferrets; assay type: functional; method in brief: as §2
Mustela putorius furo [8] = experiment: In vivo antagonism of cisplatin-induced emesis in ferret measured as emetic episodes, twice the dose of 0.3 mg/kg and in 3 ferrets; assay type: functional; method in brief: as §2
Mustela putorius furo [9] = experiment: In vivo antagonism of cisplatin-induced emesis in ferret measured as percentage protection for twice the dose of 3 mg/kg and in 3 ferrets; assay type: functional; method in brief: as §2
[10] = target: D(2) dopamine receptor (Rattus norvegicus) (UniProt P61169); experiment: In vivo antagonism activity against D2 receptor was measured as stereotypy in rat when administered subcutaneously; assay type: functional, organism-based
Sequence of D(2) dopamine receptor (Rattus norvegicus) (P61169 whole entry): as above
Method in brief: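 Male Long Evans rats (275 g) were dosed sc in dilute aqueous HCl (pH 4.5-5.5) 30 min before apomorphine (1 mg/kg sc).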

[11] = target: D(2) dopamine receptor (Rattus norvegicus) (UniProt P61169); experiment: In vivo antagonistic activity against dopamine D2 receptor was measured as catalepsy in rat when administered subcutaneously; assay type: functional, organism-based
Method in brief: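 Male Long Evans rats (275 g) received graded sc doses in dilute aqueous HCl (pH 4.5-5.5). They were observed 180 min for catalepsy, scored when the animal stayed stationary ≥15 s on a four-cork template.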

Mustela putorius furo [12] = experiment: In vivo antagonism of cisplatin-induced emesis in ferret measured as emetic episodes, twice the dose of 1 mg/kg and in 3 ferrets; assay type: functional; method in brief: as §2
Mustela putorius furo [13] = experiment: In vivo antagonism of cisplatin-induced emesis in ferret measured as percentage protection for twice the dose of 1 mg/kg and in 3 ferrets; assay type: functional; method in brief: as §2
Canis familiaris [14] = experiment: In vivo antagonism of cisplatin-induced emesis in dog measured as emetic episodes, twice the dose of 6 mg/kg in 2 dogs; assay type: functional, Canis lupus familiaris; method in brief: as §1
Canis familiaris [15] = experiment: In vivo antagonism of cisplatin-induced emesis in dog measured as percentage protection for twice the dose of 6 mg/kg in 2 dogs; assay type: functional, Canis lupus familiaris; method in brief: as §1

In the case of `CCN(CC)CCNC(=O)c1cc(Cl)c(N)cc1OC1CCCCC1=O` (stereo not drawn), the Protection (Canis familiaris [1]) is reported as 88%, the ED50 [2] is reported as > 3 mg/kg and the IC50 (D(2) dopamine receptor) is reported as > 1000 nM. The Emetic episodes (Canis familiaris [3]) was 1.5, the Emetic episodes (Canis familiaris [4]) was 0 and the Protection (Canis familiaris [5]) was 100%. It also gave a Protection (Mustela putorius furo [6]) of 62%, an Emetic episodes (Mustela putorius furo [7]) of 0 and an Emetic episodes (Mustela putorius furo [8]) of 2.7. For the same compound, the Protection (Mustela putorius furo [9]) was 100%, the ED50 [10] was > 40 mg/kg and the ED50 [11] was > 40 mg/kg.
`CCN(CC)CCNC(=O)c1cc(Cl)c(N)cc1OC(C)C(C)O` (stereo in doubt; 8g,h) was tested, and the Protection (Canis familiaris [1]; 0.3 mg/kg) was 96%, the IC50 (D(2) dopamine receptor) was > 1000 nM and the Emetic episodes (Canis familiaris [3]; 0.3 mg/kg) was 0.5. For the same compound, the Emetic episodes (Mustela putorius furo [7]; 3 mg/kg) was 1.3, the Emetic episodes (Mustela putorius furo [12]; 1 mg/kg) was 1.7 and the Protection (Mustela putorius furo [13]; 1 mg/kg) was 75%. It also gave a Protection (Mustela putorius furo [9]; 3 mg/kg) of 80%.
`CCN(CC)CCNC(=O)c1cc(Cl)c(N)cc1OC[C@@H](C)O` (stereo in doubt; 8f) was tested, and the IC50 (D(2) dopamine receptor) was > 1000 nM, the Emetic episodes (Canis familiaris [3]; 0.3 mg/kg) was 2 and the Emetic episodes (Canis familiaris [4]; 1 mg/kg) was 0. It also gave a Protection (Canis familiaris [5]; 1 mg/kg) of 100%, a Protection (Mustela putorius furo [6]) of 0% and an Emetic episodes (Mustela putorius furo [8]) of 8. It also gave an Emetic episodes (Mustela putorius furo [12]; 1 mg/kg) of 5.7 and a Protection (Mustela putorius furo [13]; 1 mg/kg) of 22%.
With `CCN(CC)CCNC(=O)c1cc(Cl)c(N)cc1OC(C)C(C)O` (stereo in doubt; 8h) the Protection (Canis familiaris [1]; 0.3 mg/kg) was 60%, the IC50 (D(2) dopamine receptor) was > 1000 nM and the Emetic episodes (Canis familiaris [3]; 0.3 mg/kg) was 4.5. For the same compound, the Emetic episodes (Canis familiaris [4]) was 3, the Protection (Canis familiaris [5]) was 75% and the Protection (Mustela putorius furo [6]; 0.3 mg/kg) was 37%. It also gave an Emetic episodes (Mustela putorius furo [7]; 3 mg/kg) of 0.3, an Emetic episodes (Mustela putorius furo [8]; 0.3 mg/kg) of 4.7 and an Emetic episodes (Mustela putorius furo [12]; 1 mg/kg) of 2.3. The Protection (Mustela putorius furo [13]; 1 mg/kg) was 68% and the Protection (Mustela putorius furo [9]; 3 mg/kg) was 95%.
In the case of `CCN(CC)CCNC(=O)c1cc(Cl)c(N)cc1OC1CCCC[C@@H]1OC` (stereo partly drawn), the ED50 [2] is reported as > 3 mg/kg, the IC50 (D(2) dopamine receptor) is reported as > 1000 nM and the Emetic episodes (Canis familiaris [4]) is reported as 10. For the same compound, the Protection (Canis familiaris [5]) was 15%, the Protection (Mustela putorius furo [6]) was 42% and the Emetic episodes (Mustela putorius furo [7]) was 0.7. It also gave an Emetic episodes (Mustela putorius furo [8]) of 4.3, an Emetic episodes (Mustela putorius furo [12]) of 2.3 and a Protection (Mustela putorius furo [13]) of 69%. The Protection (Mustela putorius furo [9]) was 91%, the ED50 [10] was > 40 mg/kg and the ED50 [11] was > 40 mg/kg.
In the case of `CCN(CC)CCNC(=O)c1cc(Cl)c(N)cc1OC/C(C)=N/OC`, the IC50 (D(2) dopamine receptor) is reported as > 1000 nM, the Emetic episodes (Canis familiaris [14]) is reported as 3.5 and the Protection (Canis familiaris [15]) is reported as 71%. For the same compound, the Emetic episodes (Mustela putorius furo [7]) was 0.7, the Protection (Mustela putorius furo [9]) was 90% and the ED50 [10] was > 40 mg/kg. For the same compound, the ED50 [11] was > 40 mg/kg.
With `C=CCOc1cc(N)c(Cl)cc1C(=O)NCCN(CC)CC` the ED50 [2] was > 1 mg/kg, the IC50 (D(2) dopamine receptor) was > 1000 nM and the Emetic episodes (Canis familiaris [14]) was 1. For the same compound, the Emetic episodes (Canis familiaris [4]) was 3.5, the Protection (Canis familiaris [5]) was 72% and the Protection (Canis familiaris [15]) was 90%. For the same compound, the Protection (Mustela putorius furo [6]) was 30%, the Emetic episodes (Mustela putorius furo [7]) was 0.3 and the Emetic episodes (Mustela putorius furo [8]) was 4.7. It also gave an Emetic episodes (Mustela putorius furo [12]) of 3, a Protection (Mustela putorius furo [13]) of 56% and a Protection (Mustela putorius furo [9]) of 95%. For the same compound, the ED50 [10] was > 40 mg/kg and the ED50 [11] was > 40 mg/kg.
For `CCN(CC)CCNC(=O)c1cc(Cl)c(N)cc1OCc1ccccn1`, the ED50 [2] was > 3 mg/kg, the IC50 (D(2) dopamine receptor) was > 1000 nM and the Emetic episodes (Mustela putorius furo [7]) was 1. It also gave an Emetic episodes (Mustela putorius furo [12]) of 2.3, a Protection (Mustela putorius furo [13]) of 67% and a Protection (Mustela putorius furo [9]) of 86%. The ED50 [10] was > 40 mg/kg and the ED50 [11] was > 40 mg/kg.
For `CCC(=O)C(C)Oc1cc(N)c(Cl)cc1C(=O)NCCN(CC)CC` (stereo not drawn), the Protection (Canis familiaris [1]) was 84%, the ED50 [2] was > 3 mg/kg and the IC50 (D(2) dopamine receptor) was > 1000 nM. The Emetic episodes (Canis familiaris [3]) was 2, the Emetic episodes (Mustela putorius furo [12]) was 1.3 and the Protection (Mustela putorius furo [13]) was 82%. For the same compound, the ED50 [10] was > 40 mg/kg and the ED50 [11] was > 40 mg/kg.
With `CCN(CC)CCNC(=O)c1cc(Cl)c(N)cc1OC1CCCC1=O` (stereo not drawn) the ED50 [2] was > 3 mg/kg, the IC50 (D(2) dopamine receptor) was > 1000 nM and the Protection (Canis familiaris [5]) was 87%. For the same compound, the Emetic episodes (Mustela putorius furo [12]) was 5.7, the Protection (Mustela putorius furo [13]) was 21% and the ED50 [10] was > 40 mg/kg. For the same compound, the ED50 [11] was > 40 mg/kg.
`CCN(CC)CCNC(=O)c1cc(Cl)c(N)cc1OCC(C)=O` was tested, and the Protection (Canis familiaris [1]) was 60%, the ED50 [2] was > 3 mg/kg and the IC50 (D(2) dopamine receptor) was > 1000 nM. The Emetic episodes (Canis familiaris [14]) was 0.5, the Emetic episodes (Canis familiaris [3]) was 5 and the Emetic episodes (Canis familiaris [4]) was 1.5. The Protection (Canis familiaris [5]) was 92%, the Protection (Canis familiaris [15]) was 96% and the Protection (Mustela putorius furo [6]) was 44%. It also gave an Emetic episodes (Mustela putorius furo [7]) of 0.7, an Emetic episodes (Mustela putorius furo [8]) of 4 and an Emetic episodes (Mustela putorius furo [12]) of 4.5. For the same compound, the Protection (Mustela putorius furo [13]) was 38%, the Protection (Mustela putorius furo [9]) was 90% and the ED50 [10] was > 40 mg/kg. For the same compound, the ED50 [11] was > 40 mg/kg.
`CCN(CC)CCNC(=O)c1cc(Cl)c(N)cc1OCCC(C)O` (stereo not drawn) was tested, and the Protection (Canis familiaris [1]) was 32%, the ED50 [2] was > 3 mg/kg and the IC50 (D(2) dopamine receptor) was > 1000 nM. It also gave an Emetic episodes (Canis familiaris [3]) of 8, an Emetic episodes (Mustela putorius furo [12]) of 2 and a Protection (Mustela putorius furo [13]) of 73%. The ED50 [10] was > 40 mg/kg and the ED50 [11] was > 40 mg/kg.
